Measured values as given in ChEMBL document CHEMBL3797162, “Synthesis and inhibitory evaluation of 3-linked imipramines for the exploration of the S2 site of the human serotonin transporter” (Bioorg Med Chem, 2016).

Key:
Assay type in all cases: cell-based
[1] = molecular target: Sodium-dependent serotonin transporter (Homo sapiens, UniProt P31645); test: Inhibition of wild-type human SERT expressed in HEK293 MSR cells assessed as [3H]-5-HT uptake preincubated for 30 mins followed addition of [3H]-5HT and compound for 10 mins by micro-scintillation counter
Outline: (§1)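 Cells were transiently transfected (Lipofectamine 2000, 0.2 µg DNA per cm²) and used after 48–60 h. Cells were washed in PBS with Ca/Mg (pH 7.4) and preincubated 30 min with a dilution series. 50–100 nM [3H]5-HT plus inhibitor was then added for 10 min at room temperature.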

[2] = molecular target: Sodium-dependent serotonin transporter (Homo sapiens, UniProt P31645, W103A); test: Inhibition of human SERT W103A mutant expressed in HEK293 MSR cells assessed as [3H]-5-HT uptake preincubated for 30 mins followed addition of [3H]-5HT and compound for 10 mins by micro-scintillation counter; outline: as §1
[3] = molecular target: Sodium-dependent serotonin transporter (Homo sapiens, UniProt P31645, I179C); test: Inhibition of human SERT I179C mutant expressed in HEK293 MSR cells assessed as [3H]-5-HT uptake preincubated for 30 mins followed addition of [3H]-5HT and compound for 10 mins by micro-scintillation counter; outline: as §1
[4] = molecular target: Sodium-dependent serotonin transporter (Homo sapiens, UniProt P31645, I172M); test: Inhibition of human SERT I172M mutant expressed in HEK293 MSR cells assessed as [3H]-5-HT uptake preincubated for 30 mins followed addition of [3H]-5HT and compound for 10 mins by micro-scintillation counter; outline: as §1
Sodium-dependent serotonin transporter (Homo sapiens, UniProt P31645, I172M), sequence (P31645 whole entry I172M): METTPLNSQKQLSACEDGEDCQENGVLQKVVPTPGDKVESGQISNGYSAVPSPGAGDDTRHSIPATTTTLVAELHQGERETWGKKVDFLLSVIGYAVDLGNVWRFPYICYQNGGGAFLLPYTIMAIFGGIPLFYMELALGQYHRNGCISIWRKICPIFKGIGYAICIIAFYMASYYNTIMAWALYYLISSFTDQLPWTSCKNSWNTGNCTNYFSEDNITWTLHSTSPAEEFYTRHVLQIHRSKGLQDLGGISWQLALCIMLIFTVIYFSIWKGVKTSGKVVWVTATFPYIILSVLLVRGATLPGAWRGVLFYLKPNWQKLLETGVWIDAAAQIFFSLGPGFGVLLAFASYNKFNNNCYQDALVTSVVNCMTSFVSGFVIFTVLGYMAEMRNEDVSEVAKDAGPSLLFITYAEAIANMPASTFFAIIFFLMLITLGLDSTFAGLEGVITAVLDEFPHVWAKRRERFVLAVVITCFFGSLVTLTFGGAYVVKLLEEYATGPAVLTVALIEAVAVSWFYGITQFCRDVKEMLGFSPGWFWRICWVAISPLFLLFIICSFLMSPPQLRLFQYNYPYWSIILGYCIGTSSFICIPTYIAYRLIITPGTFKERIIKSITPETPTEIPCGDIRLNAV

Sodium-dependent serotonin transporter (Homo sapiens, UniProt P31645, I179C), sequence (P31645 whole entry I179C): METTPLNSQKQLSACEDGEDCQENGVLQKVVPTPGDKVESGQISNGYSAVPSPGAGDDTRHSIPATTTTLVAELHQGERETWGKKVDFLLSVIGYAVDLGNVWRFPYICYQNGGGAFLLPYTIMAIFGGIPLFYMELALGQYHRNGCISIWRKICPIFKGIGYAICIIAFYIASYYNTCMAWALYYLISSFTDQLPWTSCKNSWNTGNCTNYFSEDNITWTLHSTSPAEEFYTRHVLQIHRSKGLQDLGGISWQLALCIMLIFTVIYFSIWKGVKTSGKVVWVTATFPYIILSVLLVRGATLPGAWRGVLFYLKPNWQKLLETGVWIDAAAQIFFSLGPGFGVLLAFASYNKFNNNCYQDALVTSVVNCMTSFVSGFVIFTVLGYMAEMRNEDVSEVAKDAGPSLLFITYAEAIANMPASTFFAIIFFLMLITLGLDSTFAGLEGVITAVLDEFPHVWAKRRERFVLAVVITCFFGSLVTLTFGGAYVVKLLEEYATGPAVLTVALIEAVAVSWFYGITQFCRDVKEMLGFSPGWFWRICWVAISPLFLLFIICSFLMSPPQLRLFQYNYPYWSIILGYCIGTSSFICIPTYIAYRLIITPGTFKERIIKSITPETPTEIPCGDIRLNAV
Sodium-dependent serotonin transporter (Homo sapiens, UniProt P31645), sequence (P31645 whole entry): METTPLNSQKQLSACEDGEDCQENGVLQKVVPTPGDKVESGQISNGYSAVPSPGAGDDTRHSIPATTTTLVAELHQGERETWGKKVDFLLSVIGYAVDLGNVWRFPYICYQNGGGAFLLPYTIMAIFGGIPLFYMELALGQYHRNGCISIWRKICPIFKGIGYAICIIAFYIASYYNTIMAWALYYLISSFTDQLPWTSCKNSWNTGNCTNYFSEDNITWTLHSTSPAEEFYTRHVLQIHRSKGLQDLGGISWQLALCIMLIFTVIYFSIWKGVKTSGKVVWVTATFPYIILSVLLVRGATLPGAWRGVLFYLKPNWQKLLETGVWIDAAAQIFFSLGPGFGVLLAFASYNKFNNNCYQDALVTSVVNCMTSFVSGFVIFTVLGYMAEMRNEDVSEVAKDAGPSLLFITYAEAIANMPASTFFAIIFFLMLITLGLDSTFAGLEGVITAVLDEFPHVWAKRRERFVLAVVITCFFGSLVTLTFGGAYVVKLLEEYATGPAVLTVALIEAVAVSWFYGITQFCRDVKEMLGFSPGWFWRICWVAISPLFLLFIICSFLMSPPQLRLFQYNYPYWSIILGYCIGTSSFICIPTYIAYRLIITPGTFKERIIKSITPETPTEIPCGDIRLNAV
Sodium-dependent serotonin transporter (Homo sapiens, UniProt P31645, W103A), sequence (P31645 whole entry W103A): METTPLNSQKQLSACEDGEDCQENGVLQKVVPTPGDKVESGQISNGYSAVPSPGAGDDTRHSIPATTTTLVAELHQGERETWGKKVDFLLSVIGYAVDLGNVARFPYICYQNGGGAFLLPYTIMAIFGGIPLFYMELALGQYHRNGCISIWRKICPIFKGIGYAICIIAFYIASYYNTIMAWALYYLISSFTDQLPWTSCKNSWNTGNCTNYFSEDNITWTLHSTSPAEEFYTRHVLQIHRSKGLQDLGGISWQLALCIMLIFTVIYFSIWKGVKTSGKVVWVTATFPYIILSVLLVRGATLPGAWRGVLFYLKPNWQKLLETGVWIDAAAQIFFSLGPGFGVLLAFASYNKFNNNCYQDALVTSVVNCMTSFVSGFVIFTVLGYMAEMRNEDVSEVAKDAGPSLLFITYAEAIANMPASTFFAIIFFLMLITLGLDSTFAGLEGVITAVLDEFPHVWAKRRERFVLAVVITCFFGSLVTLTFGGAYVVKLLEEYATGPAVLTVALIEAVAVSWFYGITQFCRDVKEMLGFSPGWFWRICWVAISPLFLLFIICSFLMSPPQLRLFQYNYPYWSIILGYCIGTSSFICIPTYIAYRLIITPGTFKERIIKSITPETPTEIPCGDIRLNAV

## CN(C)CCCN1c2ccccc2CCc2ccc(C#CCO)cc21
[1]
  Ki: 150 nM
[2]
  IC50: 60 nM
[3]
  Ki: 35 nM
[4]
  Ki: 2600 nM

## CN(C)CCCN1c2ccccc2CCc2ccc(C#CCOCc3cccc4ccccc34)cc21
[1]
  Ki: 590 nM
[2]
  IC50: 340 nM
[3]
  Ki: 280 nM
[4]
  Ki: 5400 nM

## C#Cc1ccc2c(c1)N(CCCN(C)C)c1ccccc1CC2
[1]
  Ki: 220 nM
[2]
  IC50: 40 nM
[3]
  Ki: 27 nM
[4]
  Ki: 2400 nM

## CN(C)CCCN1c2ccccc2CCc2ccc(C#CCOCCOCCOc3cccc4ccccc34)cc21
[1]
  Ki: 6500 nM
[2]
  IC50: 420 nM
[3]
  Ki: 450 nM
[4]
  Ki: 6400 nM

## CN(C)CCCN1c2ccccc2CCc2ccc(C#CCOCCOc3cccc4ccccc34)cc21
[1]
  Ki: 3500 nM
[2]
  IC50: 4800 nM
[3]
  Ki: 1800 nM
[4]
  Ki: 8000 nM

## CN(C)CCCN1c2ccccc2CCc2ccc(C#CCOCCCOc3cccc4ccccc34)cc21
[1]
  Ki: 3500 nM
[2]
  IC50: 940 nM
[3]
  Ki: 1200 nM
[4]
  Ki: 27000 nM

## CN(C)CCCN1c2ccccc2CCc2ccc(C#CCOCCOc3ccc4ccccc4c3)cc21
[1]
  Ki: 1500 nM
[2]
  IC50: 440 nM
[3]
  Ki: 640 nM
[4]
  Ki: 2000 nM

## CN(C)CCCN1c2ccccc2CCc2ccc(C#CCOCCCN3c4ccccc4CCc4ccccc43)cc21
[1]
  Ki: 13000 nM
[2]
  IC50: 1600 nM
[3]
  Ki: 1600 nM
[4]
  Ki: 16000 nM

## CN(C)CCCN1c2ccccc2CCc2ccc(CCCOCCCOCCCN3c4ccccc4CCc4ccccc43)cc21
[1]
  Ki: 5900 nM
[2]
  IC50: 840 nM
[3]
  Ki: 640 nM
[4]
  Ki: 11000 nM

## CN(C)CCCN1c2ccccc2CCc2ccc(CCCOCCCN3c4ccccc4CCc4ccccc43)cc21
[1]
  Ki: 6300 nM
[2]
  IC50: 270 nM
[3]
  Ki: 330 nM
[4]
  Ki: 15000 nM

## CN(C)CCCN1c2ccccc2CCc2ccc(CCCOCc3cccc4ccccc34)cc21
[1]
  Ki: 620 nM
[2]
  IC50: 610 nM
[3]
  Ki: 290 nM
[4]
  Ki: 5000 nM

## CN(C)CCCN1c2ccccc2CCc2ccc(C#CCOCCOCCSc3cccc4ccccc34)cc21
[1]
  Ki: 2000 nM
[2]
  IC50: 560 nM
[3]
  Ki: 500 nM
[4]
  Ki: 19000 nM

## CN(C)CCCN1c2ccccc2CCc2ccc(CCCOCCOCCc3cccc4ccccc34)cc21
[1]
  Ki: 1000 nM
[2]
  IC50: 280 nM
[3]
  Ki: 360 nM
[4]
  Ki: 6700 nM

## CN(C)CCCN1c2ccccc2CCc2ccc(CCCOCCCOc3cccc4ccccc34)cc21
[1]
  Ki: 1200 nM
[2]
  IC50: 600 nM
[3]
  Ki: 620 nM
[4]
  Ki: 9400 nM

## CN(C)CCCN1c2ccccc2CCc2ccc(CCCOCCOc3cccc4ccccc34)cc21
[1]
  Ki: 600 nM
[2]
  IC50: 280 nM
[3]
  Ki: 270 nM
[4]
  Ki: 2700 nM

## CN(C)CCCN1c2ccccc2CCc2ccc(C#CCOCCOCCc3cccc4ccccc34)cc21
[1]
  Ki: 1100 nM
[2]
  IC50: 300 nM
[3]
  Ki: 540 nM
[4]
  Ki: 5200 nM

## CN(C)CCCN1c2ccccc2CCc2ccc(C#CCOCCCOCCCN3c4ccccc4CCc4ccccc43)cc21
[1]
  Ki: 11000 nM
[2]
  IC50: 4100 nM
[3]
  Ki: 2800 nM
[4]
  Ki: 10000 nM
